Broadly, the Ki is a measure of affinity in units of concentration, obtained from inhibition or displacement. Read a high Ki as lower affinity. For orientation: clearance means a measure of how efficiently the substance is removed, as volume per time. The low end stands for inefficient removal, the high end for efficient removal. What is called bioavailability is dose-corrected exposure relative to a reference, in per cent. Low readings indicate little systemic uptake, high ones much systemic uptake. The half-life is how long it takes for the measured level to halve.

Data set [1] has as its target T1, Gastrin/cholecystokinin type B receptor (Homo sapiens, UniProt P32239).
T1 sequence (P32239 whole entry): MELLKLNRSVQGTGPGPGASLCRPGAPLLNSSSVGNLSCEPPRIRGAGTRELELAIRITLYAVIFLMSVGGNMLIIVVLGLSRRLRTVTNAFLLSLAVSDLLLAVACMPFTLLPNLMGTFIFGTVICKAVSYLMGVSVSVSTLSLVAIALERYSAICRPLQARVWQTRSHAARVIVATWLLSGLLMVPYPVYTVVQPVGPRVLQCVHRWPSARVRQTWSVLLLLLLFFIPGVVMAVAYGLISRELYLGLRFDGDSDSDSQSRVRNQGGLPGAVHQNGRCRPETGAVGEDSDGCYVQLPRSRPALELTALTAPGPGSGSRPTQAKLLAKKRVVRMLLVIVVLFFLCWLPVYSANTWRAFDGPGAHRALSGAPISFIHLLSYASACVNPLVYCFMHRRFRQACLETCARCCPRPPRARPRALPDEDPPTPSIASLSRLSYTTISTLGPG
The experiment in a line: Displacement of [125I]CCK8S from human CCK2R. In short, it runs like this: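 Radioligand competition binding at human CCK-2R against [125I]-CCK-8S. The pIC50 is the concentration displacing 50% of tracer binding, converted to pKi by the Cheng–Prusoff method.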
In general terms: Displacement assays read how much labelled ligand stays bound in the presence of the test substance.

The target in data set [2] is T2, Cholecystokinin receptor type A (Homo sapiens, UniProt P32238).
T2 sequence (P32238 whole entry): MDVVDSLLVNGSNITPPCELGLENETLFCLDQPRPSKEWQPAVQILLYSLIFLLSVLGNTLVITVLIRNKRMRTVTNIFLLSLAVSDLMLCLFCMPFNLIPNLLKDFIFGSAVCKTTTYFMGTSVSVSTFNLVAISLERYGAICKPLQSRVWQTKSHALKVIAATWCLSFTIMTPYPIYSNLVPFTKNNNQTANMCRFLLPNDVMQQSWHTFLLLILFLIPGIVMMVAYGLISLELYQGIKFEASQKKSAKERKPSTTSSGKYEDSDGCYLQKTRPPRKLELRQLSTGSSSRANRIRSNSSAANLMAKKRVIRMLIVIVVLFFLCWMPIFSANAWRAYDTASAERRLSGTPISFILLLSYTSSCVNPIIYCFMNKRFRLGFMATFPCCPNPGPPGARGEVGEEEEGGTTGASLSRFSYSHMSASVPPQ
The experiment in a line: Displacement of [125I]CCK8S from human CCK1R.

A short description of data set [3]: Clearance in rat at 2 umol/kg, iv. In kind it is ADME, organism-based. The note with it: in vivo. Put shortly:
(§1)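 Rat pharmacokinetics after an intravenous dose of […]. Clearance and half-life were derived from the iv dosing.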

Data set [4] is described as follows: Bioavailability in rat at 2 umol/kg, po. It is filed as ADME, organism-based. The note with it: in vivo. Put shortly: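 Rat oral dosing at […]. Bioavailability is reported as relative fraction absorbed (%F) from the po dose.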
Data set [5] is described as follows: Half life in rat at 2 umol/kg, iv. It is filed as ADME, organism-based. The settings on record: in vivo. In short, it runs like this:
as §1

Data set [6] is described as follows: Metabolic stability in human liver microsome assessed as compound remaining after 30 mins. In kind it is ADME. The note with it: liver microsomes, read-out: Stability. In short, it runs like this:
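Incubation for 30 min with pooled human liver microsome preparations (n = 20). Stability is expressed as percent of parent remaining.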
In general terms: Liver microsomes are a subcellular fraction often used to study metabolism.

Regarding `O=C(c1ccc(Br)cc1NS(=O)(=O)c1cccc2[nH]cnc12)N1CCCCC1`, the Ki in data set [1] was 1.58 µM; in data set [2], above 10 µM.

In the case of `Cn1nnc2c(S(=O)(=O)Nc3cc(Br)ccc3C(=O)N3CCCCC3)cccc21`, the results for the Ki in data set [1] and in data set [2] were 2 µM and above 10 µM, respectively.

Regarding `O=C(c1ccc(Br)cc1NS(=O)(=O)c1cccc2scnc12)N1CCCCC1`, the values for the Ki in data set [1] and in data set [2] were 0.0794 µM and above 10 µM, respectively.

As for `Cn1nc2cccc(S(=O)(=O)Nc3cc(Br)ccc3C(=O)N3CCCCC3)c2n1`, the Ki in data set [1] is 0.794 µM; in data set [2] it was above 10 µM.

In turn, `O=C(c1ccc(Br)cc1NS(=O)(=O)c1cccc2nccnc12)N1CCCCC1` showed a clearance in data set [3] of 13.8 mL/min/kg. In data set [4], this molecule returned a bioavailability of 50%. The same molecule had a half-life in data set [5] of 20.4 min. Besides, the remaining at 0.5 h in data set [6] was determined as 21%. This molecule also gave a Ki in data set [2] above 10 µM.

Regarding `O=C(NCc1ccc(Cl)cc1)c1ccc(Br)cc1NS(=O)(=O)c1cccc2nsnc12`, the Ki in data set [1] is 0.501 µM; in data set [2] it was above 10 µM.

Turning to `O=C(c1ccc(Br)cc1NS(=O)(=O)c1ccc2ncsc2c1)N1CCCCC1`, the inhibition constant Ki was 3.16 µM in data set [1] and above 10 µM in data set [2].

`O=C(c1ccc(Br)cc1NS(=O)(=O)c1cccc2ncsc12)N1CCCCC1`: the Ki in data set [1] is 0.794 µM; in data set [2] it was above 10 µM.

On to `Cc1nc2cccc(S(=O)(=O)Nc3cc(Br)ccc3C(=O)N3CCCCC3)c2s1`, for which the Ki in data set [1] was 5.01 µM; in data set [2], above 10 µM.

For `Cn1nc2ccc(S(=O)(=O)Nc3cc(Br)ccc3C(=O)N3CCCCC3)cc2n1`, the inhibition constant Ki in data set [1] and in data set [2] was above 10 µM each time.
